Experimental data as given in ChEMBL document CHEMBL1131170 (J Med Chem, 1998).
Calls of active or inactive are those of the source. The calls are words filed in the database; no cut-off is given here.

What was measured:
[1] = biological target: T1, Protein farnesyltransferase (Homo sapiens, UniProt P49354+P49356); test: Inhibitory activity against human Farnesyltransferase; assay type: protein-complex assay
Summary of the method: (§1)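 Compounds in 100% DMSO diluted 20-fold, giving 5% DMSO final. Farnesyl transfer measured; IC50 determined.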

[2] = biological target: T1, Protein farnesyltransferase; test: Inhibition of human Farnesyltransferase at 100 uM; assay type: protein-complex assay
[3] = biological target: T1, Protein farnesyltransferase; test: inhibitory activity against human Farnesyltransferase; assay type: protein-complex assay; summary of the method: as §1
[4] = biological target: T1, Protein farnesyltransferase; test: Inhibition of human Farnesyltransferase, inactive at 100 uM; assay type: protein-complex assay
[5] = tested on: HepG2; test: Inhibition of cholesterol biosynthesis in HepG2 cells at 42 uM; assay type: functional; conditions: Homo sapiens
Summary of the method: (§2)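 HepG2 cells seeded at 2 × 10^5/well on day 0, fed delipidated-serum medium on day 3 and again on day 5, when compounds in DMSO were added for 4 h. Labeled with [14C]acetate (3 µCi/mL) for 2 h, then saponified, acidified, petroleum ether extracted twice, TLC on silica (petroleum ether–ethyl ether–acetic acid 75:25:1), phosphor imaging; incorporation into cholesterol.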

[6] = biological target: T1, Protein farnesyltransferase; test: Inhibition of human Farnesyltransferase using Ras-CVLS; assay type: protein-complex assay
[7] = inhibition of human Geranylgeranyl transferase using Ras-CVIM
[8] = Inhibition of human Geranylgeranyl transferase using Ras-CAIL
[9] = tested on: HepG2; test: Inhibition of cholesterol biosynthesis in HepG2 cells at 106 uM; assay type: functional; conditions: Homo sapiens; summary of the method: as §2
[10] = tested on: HepG2; test: Inhibition of cholesterol biosynthesis in HepG2 cells at 21 uM; assay type: functional; conditions: Homo sapiens; summary of the method: as §2
[11] = biological target: T1, Protein farnesyltransferase; test: (§3) Inhibition of human Farnesyltransferase; assay type: protein-complex assay; summary of the method: as §1
[12] = biological target: T1, Protein farnesyltransferase; test: as §3; assay type: protein-complex assay; summary of the method: as §1; remark: listed apart in the source
[13] = biological target: T1, Protein farnesyltransferase; test: as §3; assay type: protein-complex assay; summary of the method: as §1; remark: listed apart in the source
[14] = biological target: T1, Protein farnesyltransferase; test: as §3; assay type: protein-complex assay; conditions: concentration not given here; summary of the method: as §1
[15] = tested on: HepG2; test: Inhibition of cholesterol biosynthesis in HepG2 cells at 81 uM; assay type: functional; conditions: Homo sapiens; summary of the method: as §2
[16] = tested on: HepG2; test: Inhibition of cholesterol biosynthesis in HepG2 cells at 32 uM; assay type: functional; conditions: Homo sapiens; summary of the method: as §2
[17] = biological target: T1, Protein farnesyltransferase; test: as §3; assay type: protein-complex assay; summary of the method: as §1; remark: listed apart in the source
[18] = biological target: T1, Protein farnesyltransferase; test: as §3; assay type: protein-complex assay; summary of the method: as §1; remark: listed apart in the source
[19] = tested on: HepG2; test: Inhibition of cholesterol biosynthesis in HepG2 cells at 16 uM; assay type: functional; conditions: Homo sapiens; summary of the method: as §2
[20] = biological target: T1, Protein farnesyltransferase; test: as §3; assay type: protein-complex assay; conditions: concentration not given here; summary of the method: as §1; remark: listed apart in the source
[21] = biological target: T1, Protein farnesyltransferase; test: as §3; assay type: protein-complex assay; summary of the method: as §1; remark: listed apart in the source
[22] = biological target: T1, Protein farnesyltransferase; test: as §3; assay type: protein-complex assay; summary of the method: as §1; remark: listed apart in the source
[23] = tested on: HepG2; test: Inhibition of cholesterol biosynthesis in HepG2 cells at 25 uM; assay type: functional; conditions: Homo sapiens
Summary of the method: (§4)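 HepG2 cells seeded on day 0; fresh medium with delipidated serum on day 3 and again on day 5, when compounds (DMSO stocks) were added for 4 h. Extracts were separated by silica TLC (petroleum ether–ethyl ether–acetic acid 75:25:1) and quantified by phosphor imaging as cholesterol incorporation.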

[24] = tested on: HepG2; test: Inhibition of cholesterol biosynthesis in HepG2 cells at 2.5 uM; assay type: functional; conditions: Homo sapiens; summary of the method: as §4

Structure (SMILES) | IC50 [1] [µM] | IC50 [3] [µM] | also measured
COC(=O)CC[C@@]1(C)C(=O)CCC2C1C(=O)C[C@@]1(C)C2CC[C@@]12OCOC21COCO1 (stereo not given in full) | 26 | – | –
CC(C)(CC(=O)O)CC(=O)OCC(=O)[C@@]1(O)CCC2C3CCC4=CC(=O)C=C[C@]4(C)[C@@]3(F)[C@@H](O)C[C@@]21C (stereo not given in full) | – | – | inhibition [2]: 63%
CC(C)CCCC(C)C1CCC2C3CCC4=CC(=O)[C@H](CC(=O)O)C[C@]4(C)C3CC[C@]12C (stereo not given in full) | – | > 100 | –
CCC(CC)C(=O)OCC(=O)[C@@]1(O)CCC2C3CCC4=CC(=O)CC[C@]4(C)C3C(=O)C[C@@]21C (stereo not given in full) | – | 56 | –
CC(CCC(=O)O)C1CC[C@H]2[C@@H]3CCC4CC(=O)CC[C@]4(C)[C@H]3CC(=O)[C@]12C (stereo not given in full) | – | – | inhibition [2]: 33%
CCC(CC)C(=O)OCC(=O)[C@@]1(O)CCC2C3CCC4=CC(=O)CC[C@]4(C)C3[C@@H](O)C[C@@]21C (stereo not given in full) | – | > 100 | –
CC(C)=CCCC(C)C1CC[C@@]2(C)C3=C(CC[C@]12C)[C@@]1(C)CCC(=O)C(C)(C)C1CC3 (stereo not given in full) | – | 12 | –
C[C@]12C=CC(=O)C=C1CC[C@@H]1[C@@H]2[C@@H](O)C[C@@]2(C)[C@H]1CC[C@]2(O)C(=O)COC(=O)CCC(=O)O | – | – | inhibition [2]: 36%
C[C@]12CCC(=O)C=C1CCC1C2C(=O)C[C@@]2(C)C1CC[C@]2(O)C(=O)COC(=O)CC(CC(=O)O)C(=O)O (stereo not given in full) | – | 50 | –
CC(C)C(=O)OCC(=O)C1CCC2C3CCC(=O)[C@](C)(CCC(=O)O)C3C(=O)C[C@]12C (stereo not given in full) | 40 | – | –
CCOC(=O)C[C@@H]1C[C@@]2(C)C(=CC1=O)CCC1C3CCC(C(C)CCCC(C)C)[C@@]3(C)CCC12 (stereo not given in full) | – | > 100 | –
CC(C)CCCC(C)C1CCC2C3CC=C4C(C)(C)C(=O)CC[C@]4(C)C3CC[C@]12C (stereo not given in full) | – | – | inhibition [4]: inactive
CC(C)(CC(=O)O)CC(=O)OCC(=O)[C@@]1(O)CCC2C3CCC4=CC(=O)CC[C@]4(C)[C@@]3(F)[C@@H](O)C[C@@]21C (stereo not given in full) | – | 48 | –
CC[C@H]1CC(=O)[C@](C)(C[C@@H](CC(=O)O)C(=O)O)C2CC[C@]3(C)C(C(C)CCCC(C)C)CCC3C21 (stereo not given in full) | 3 | – | –
CC(=O)OCC(=O)[C@@]1(O)C(C)CC2C3CCC4=CC(=O)C=C[C@]4(C)C3=CC[C@@]21C (stereo not given in full) | – | 40 | –
C[C@H](CCC(O)C(C)(C)O)[C@H]1CC[C@@]2(C)C3=C(CC[C@]12C)[C@@]1(C)C[C@@H](O)C(=O)C(C)(C)[C@@H]1CC3 (stereo not given in full) [CLAVARINONE] | – | 15 | inhibition at 42 µM [5]: 74%; IC50 [6]: 8 µM; IC50 [7]: > 50 µM; IC50 [8]: 35 µM; inhibition at 106 µM [9]: 97%; inhibition at 21 µM [10]: 59%
C[C@H]1CC2C3CCC4=CC(=O)C=C[C@]4(C)C3C(=O)C[C@]2(C)[C@]12OCOC21COCO1 (stereo not given in full) | – | 96 | –
C[C@]12C=C(C=O)C(=O)C=C1CCC1C2C(=O)C[C@@]2(C)C1CC[C@@]21OCOC12COCO2 (stereo not given in full) | – | 1.2 | –
CC(C)C(=O)OCC(=O)[C@@]1(O)CCC2C3CCC4=CC(=O)CC[C@]4(C)C3C(=O)C[C@@]21C (stereo not given in full) | – | 15 | –
C[C@]1(CCC(=O)O)C(=O)CCC2C1C(=O)C[C@@]1(C)C2CC[C@@]12OCOC21COCO1 (stereo not given in full) | 29 | – | –
COC(=O)CC[C@@]1(C)C(=O)C[C@H](C)C2C3CCC(C(C)CCCC(C)C)[C@@]3(C)CCC21 (stereo not given in full) | – | > 100 | –
C[C@]12CCC(=O)C=C1CCC1C2C(=O)C[C@@]2(C)C1CCC2(O)C(=O)COC(=O)CCC(=O)O (stereo not given in full) | – | 24 | –

Structure (SMILES) | IC50 [1] [µM] | IC50 [3] [µM] | also measured
CC(C)CCCC(C)C1CCC2C3CC[C@@H](C(=O)O)[C@](C)(CCC(=O)O)C3CC[C@]12C (stereo not given in full) | 21 | – | –
CC[C@H]1CC2=CC(=O)CC[C@]2(C)C2CC[C@]3(C)C(C(C)CCCC(C)C)CCC3C21 (stereo not given in full) | – | > 100 | –
C[C@H](CCC(O)C(C)(C)O)[C@H]1CC[C@@]2(C)C3=C(CC[C@]12C)[C@@]1(C)C[C@@H](OC(=O)CC(C)(O)CC(=O)O)C(=O)C(C)(C)[C@@H]1CC3 (stereo not given in full) [CLAVARIC ACID] | – | – | FPTase activity (fM ug-1 min-1) [11]: 592; FPTase activity (fM ug-1 min-1) [12]: 3340; FPTase activity (fM ug-1 min-1) [13]: 2390; inhibition [14]: 84%; inhibition at 81 µM [15]: 69%; inhibition at 32 µM [16]: 0%; IC50 [6]: 0.35 µM; FPTase activity (fM ug-1 min-1) [17]: 7340; inhibition ([17]; concentration not given here): 70%; FPTase activity (fM ug-1 min-1) [18]: 694; inhibition at 16 µM [19]: 0%; IC50 [7]: > 50 µM; inhibition [20]: 81%; FPTase activity (fM ug-1 min-1) [21]: 3330; IC50 [8]: 21 µM
CC(=O)OCC(=O)[C@@]1(O)CCC2C3CCC4=CC(=O)CC[C@]4(C)C3[C@@H](O)C[C@@]21C (stereo not given in full) | – | – | inhibition [2]: 6%
CC(C)CCCC(C)C1CCC2C3CCC(=O)C(CCC(=O)O)C3CC[C@]12C (stereo not given in full) | 1.2 | – | –
CC(C)CCCC(C)C1CCC2C3CCC(=O)[C@](C)(CCC(=O)O)C3CC[C@]12C (stereo not given in full) | 40 | – | –
CC(C)CCCC(C)C1CCC2C3C(CC[C@]12C)[C@@](C)(C[C@@H](CC(=O)O)C(=O)O)C(=O)C[C@@H]3C (stereo not given in full) | 0.04 | – | –
CC(CCC(=O)O)C1CCC2C3C(CC[C@]12C)[C@@](C)(CCC(=O)O)C(=O)C[C@@H]3C (stereo not given in full) | 31 | – | –
CC(C)CCCC(C)C1CCC2C3CCC(=O)[C@](C)(C[C@@H](CC(=O)O)C(=O)O)C3CC[C@]12C (stereo not given in full) | – | – | IC50 [22]: 190 nM
C[C@]12CCC(=O)C=C1CC[C@@H]1[C@@H]2[C@@H](O)C[C@@]2(C)[C@H]1CC[C@]2(O)C(=O)COC(=O)CCC(=O)O | – | – | inhibition [2]: 46%
C[C@]12CC(=O)C3C(CCC4=CC(=O)CC[C@@]43C)C1CCC2C(=O)CO (stereo not given in full) | – | > 100 | –
CC(CCCC(C)(C)O)[C@H]1CC[C@H]2C3CC=C4C[C@@H](O)CC[C@]4(C)[C@H]3CC[C@]12C (stereo not given in full) | – | – | inhibition at 25 µM [23]: 90%; inhibition at 2.5 µM [24]: 87%
CC(=O)OCC(=O)[C@@]1(O)CC[C@H]2[C@@H]3CCC4=CC(=O)CC[C@]4(C)[C@H]3C(=O)C[C@@]21C [CORTISONE ACETATE] | – | 12 | –
CC[C@H]1CC(=O)[C@](C)(CCC(=O)O)C2CC[C@]3(C)C(C(C)CCCC(C)C)CCC3C21 (stereo not given in full) | 60 | – | –
CCOC(=O)C[C@H](C[C@@]1(C)C(=O)CCC2C3CCC(C(C)CCCC(C)C)[C@@]3(C)CCC21)C(=O)O (stereo not given in full) | > 100 | – | –
CC(=O)OCC(=O)[C@@]1(O)CCC2C3CCC4=CC(=O)CC[C@]4(C)C3CC[C@@]21C (stereo not given in full) | – | – | inhibition [2]: 6%
C[C@@H]1CC2C3CCC4=CC(=O)C=C[C@]4(C)C3C(=O)C[C@]2(C)[C@]12OCOC21COCO1 (stereo not given in full) | – | > 100 | –
CCOC(=O)C[C@H](C[C@@]1(C)C(=O)C[C@H](CC)C2C3CCC(C(C)CCCC(C)C)[C@@]3(C)CCC21)C(=O)O (stereo not given in full) | 40 | – | –
C[C@]1(C(=O)O)C(=O)CCC2C1C(=O)C[C@@]1(C)C2CC[C@@]12OCOC21COCO1 (stereo not given in full) | > 100 | – | –
C[C@]12C=C(C3OCCO3)C(=O)C=C1CCC1C2C(=O)C[C@@]2(C)C1CC[C@@]21OCOC12COCO2 (stereo not given in full) | – | 38 | –
CC(=O)C1CCC2C3CCC(=O)[C@](C)(CCC(=O)O)C3C(=O)C[C@]12C (stereo not given in full) | > 100 | – | –
CC(C)CCCC(C)C1CCC2C3C(CC[C@]12C)[C@@](C)(CCC(=O)O)C(=O)C[C@@H]3C (stereo not given in full) | 0.9 | – | –
